Experimental data from ChEMBL document CHEMBL1158958, “Studies on inhibitors of skin tumor promotion, IX. Neolignans from Magnolia officinalis” (J Nat Prod, 1991).

Columns and labels:
Raji [1] = test: Inhibition of 12-O-tetradecanoylphorbol-13-acetate-induced EBV-early antigen activation in human Raji cells at 10 molar ratio after 48 hrs relative to TPA; type: cell-based; set-up: scale not given: the % may be the effect or the level left; conditions: human gammaherpesvirus 4
How it was run: (§1)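 Raji indicator cells kept 48 h at 37° in 1 ml medium with n-butyric acid (4 mM, co-inducer), TPA (20 ng/ml, […]) and test compound in DMSO, dosed as mol ratio to TPA. EA-positive cells were found by indirect immunofluorescence on smears with high-titer EBV-positive NPC patient sera. At least 500 cells counted per assay, repeated twice. Induction is expressed relative to the butyric acid+TPA positive control (100%).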

Mus musculus = test: Inhibition of DMBA-induced/TPA-promoted carcinogenesis in ICR mouse assessed as reduction of skin papillomas per mouse at 85 nmol administered twice weekly after 1 week of initiation measured after 20 weeks; type: functional; set-up: scale not given: the % may be the effect or the level left
How it was run: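 Female ICR mice, 7 weeks old, 15 per group, had shaved backs. They were initiated with DMBA (100 µg, […]) in Me2CO, then promoted from 1 week later with TPA (1 µg, […]) in Me2CO twice weekly, with test agent given with TPA. Papilloma incidence and average papillomas per mouse were scored against the TPA-alone control.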

Raji [2] = test: Inhibition of 12-O-tetradecanoylphorbol-13-acetate-induced EBV-early antigen activation in human Raji cells at 1 molar ratio after 48 hrs relative to TPA; type: cell-based; set-up: scale not given: the % may be the effect or the level left; conditions: human gammaherpesvirus 4; how it was run: as §1
[3] = Cytotoxicity against human Raji cells assessed as cell viability at 100 molar ratio; type: cell-based; conditions: read-out: Activity
How it was run: (§2)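 Raji cell viability read in the same EBV-EA run: 48 h at 37° with n-butyric acid (4 mM) and TPA ([…]) plus test compound in DMSO, dosed as mol ratio to TPA. Viability is given alongside the relative EA activation values.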

Raji [4] = test: Inhibition of 12-O-tetradecanoylphorbol-13-acetate-induced EBV-early antigen activation in human Raji cells at 500 molar ratio after 48 hrs relative to TPA; type: cell-based; set-up: scale not given: the % may be the effect or the level left; conditions: human gammaherpesvirus 4; how it was run: as §1
[5] = Cytotoxicity against human Raji cells assessed as cell viability at 1 molar ratio; type: cell-based; conditions: read-out: Activity; how it was run: as §2
[6] = Cytotoxicity against human Raji cells assessed as cell viability at 1000 molar ratio; type: cell-based; conditions: read-out: Activity; how it was run: as §2
[7] = Cytotoxicity against human Raji cells assessed as cell viability at 10 molar ratio; type: cell-based; conditions: read-out: Activity; how it was run: as §2
Raji [8] = test: Inhibition of 12-O-tetradecanoylphorbol-13-acetate-induced EBV-early antigen activation in human Raji cells at 100 molar ratio after 48 hrs relative to TPA; type: cell-based; set-up: scale not given: the % may be the effect or the level left; conditions: human gammaherpesvirus 4; how it was run: as §1
Raji [9] = test: Inhibition of 12-O-tetradecanoylphorbol-13-acetate-induced EBV-early antigen activation in human Raji cells at 1000 molar ratio after 48 hrs relative to TPA; type: cell-based; set-up: scale not given: the % may be the effect or the level left; conditions: human gammaherpesvirus 4; how it was run: as §1
[10] = Cytotoxicity against human Raji cells assessed as cell viability at 500 molar ratio; type: cell-based; conditions: read-out: Activity; how it was run: as §2

Structure (SMILES) | Activity (Raji [1]) | Activity (Mus musculus) | Activity (Raji [2]) | viability at 100 molar ratio [3] | Activity (Raji [4]) | viability at 1 molar ratio [5] | viability at 1000 molar ratio [6] | viability at 10 molar ratio [7] | Activity (Raji [8]) | Activity (Raji [9]) | viability at 500 molar ratio [10]
C=CCc1ccc(O)c(-c2cc(CC=C)ccc2O)c1 [MAGNOLOL] | 56.9% | 40% | 94.4% | > 80% | 0% | > 80% | 70% | > 80% | 31.2% | 0% | > 80%
C=CCc1ccc(O)c(-c2cc(CC=C)cc(C3C=C(C)CC[C@@H]3C(C)C)c2O)c1 (stereo partly specified) [MONOTERPENYL MAGNOLOL] | 100% |  | 100% | > 80% | 20.9% | > 80% | 60% | > 80% | 82.6% | 11.6% | > 80%
CC1=CC[C@H](C(C)C)C=C1 [ALPHA-PHELLANDRENE] | 100% |  | 100% | > 80% | 93.7% | > 80% | > 80% | > 80% | 100% | 78.5% | > 80%
C=CCc1ccc(O)c(-c2ccc(O)c(CC=C)c2)c1 [HONOKIOL] | 90.1% |  | 100% | > 80% | 18.5% | > 80% | 60% | > 80% | 69.4% | 0% | > 80%
C=C1CCC[C@]2(C)CC[C@@H](C(C)(C)O)C[C@@H]12 [BETA-EUDESMOL] | 100% |  | 100% | > 80% | 68.9% | > 80% | > 80% | > 80% | 83.8% | 40.1% | > 80%
